{"source": "paper PMC4475435", "about": "(Clinical therapeutics, 2015)", "key": {"[1]": {"conditions": "cited from earlier work"}, "[2]": {"assay": "Population-based PK model", "assay_type": "in vivo, human", "in_short": "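Matched case-control: overweight/obese children (≥85th percentile, CDC charts) vs normal-weight controls matched on age (±1 y), SCr (±0.4 mg/dL), nephrotoxic co-medication and ICU stay; 389 serum levels, mostly drawn after third dose, with full dosing history. One-compartment first-order model, FOCE with interaction; age and SCr on CL; weight on Vd, weight^0.75 on CL; MAP Bayesian POSTHOC individual estimates; 1000-replicate bootstrap 95% CIs.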"}, "[3]": {"conditions": "weight used: Weight, cited from earlier work"}, "[4]": {"conditions": "4 normal-weight adults (Weight <115% IW), 25–30 y, weight used: Weight, SD"}, "[5]": {"conditions": "6 morbidly obese adults (Weight >190% IW), 27–37 y, weight used: Weight, SD"}, "[6]": {"conditions": "6 morbidly obese adults, 27–37 y, weight used: IW, SD"}, "[7]": {"conditions": "24 morbidly obese adults (Weight >190% IW), 41 (7) y, weight used: Weight, SD"}, "[8]": {"conditions": "24 morbidly obese adults, weight used: IW, SD"}, "[9]": {"conditions": "24 normal-weight adults, weight used: IW, SD"}, "[10]": {"conditions": "bootstrap analysis of 1000 replicates"}, "[11]": {"conditions": "obese and overweight children compared with those with normal weight"}, "[12]": {"conditions": "overweight/obese cases versus normal-weight controls, 87 matched pairs"}, "[13]": {"conditions": "18 overweight children, age 5, 0.5–18 y"}}, "note": "Read-outs that look alike come from different tables or passages of the source. Marks after values point to notes of the source that are not given here."}
{"compound": "CN[C@H](CC(C)C)C(=O)N[C@H]1C(=O)N[C@@H](CC(N)=O)C(=O)N[C@H]2C(=O)N[C@H]3C(=O)N[C@H](C(=O)N[C@H](C(=O)O)c4cc(O)cc(O)c4-c4cc3ccc4O)[C@H](O)c3ccc(c(Cl)c3)Oc3cc2cc(c3O[C@@H]2O[C@H](CO)[C@@H](O)[C@H](O)[C@H]2O[C@H]2C[C@](C)(N)[C@H](O)[C@H](C)O2)Oc2ccc(cc2Cl)[C@H]1O", "note": "[vancomycin]", "values": [{"measurement": "Clearance, Mean (SD) or Median (Range)", "setting": "[1]; [4]", "value": "0.065 (0.004) L/kg/h"}, {"measurement": "Vd, Mean (SD) or Median (Range)", "setting": "[1]; [4]", "value": "0.39 (0.06) L/kg"}, {"measurement": "Clearance, Mean (SD) or Median (Range)", "setting": "[1]; [5]", "value": "0.066 (0.01) L/kg/h"}, {"measurement": "Vd, Mean (SD) or Median (Range)", "setting": "[1]; [5]", "value": "0.26 (0.03) L/kg"}, {"measurement": "Clearance, Mean (SD) or Median (Range)", "setting": "[1]; [6]", "value": "0.174 (0.04) L/kg/h"}, {"measurement": "Vd, Mean (SD) or Median (Range)", "setting": "[1]; [6]", "value": "0.68 (0.07) L/kg"}, {"measurement": "Clearance, Mean (SD) or Median (Range)", "setting": "[1]; [7]", "value": "0.072 (0.012) L/kg/h"}, {"measurement": "Vd, Mean (SD) or Median (Range)", "setting": "[1]; [7]", "value": "0.32 (0.05) L/kg"}, {"measurement": "Clearance, Mean (SD) or Median (Range)", "setting": "[1]; [8]", "value": "0.186 (0.042) L/kg/h"}, {"measurement": "Vd, Mean (SD) or Median (Range)", "setting": "[1]; [8]", "value": "0.83 (0.08) L/kg"}, {"measurement": "Clearance, Mean (SD) or Median (Range)", "setting": "[1]; [9]", "value": "0.06 (0.024) L/kg/h"}, {"measurement": "Vd, Mean (SD) or Median (Range)", "setting": "[1]; [9]", "value": "0.64 (0.26) L/kg"}, {"measurement": "Vd, Mean (SD) or Median (Range)", "setting": "[1]; 37 underweight adults (Weight <80% IW), weight used: IW, 95% CI 0.55–0.68", "value": "0.62 (0.55–0.68 ^‡) L/kg"}, {"measurement": "Clearance, Mean (SD) or Median (Range)", "setting": "[1]; 107 obese adults (Weight >120% LBM), weight used: Weight, range of means", "value": "0.0366–0.051 ^† L/kg/h"}, {"measurement": "Vd, Mean (SD) or Median (Range)", "setting": "[1]; 108 obese adults (Weight >130% IW), weight used: IW, 95% CI 0.82–0.97", "value": "0.89 (0.82–0.97 ^‡) L/kg"}, {"measurement": "Vd, Mean (SD) or Median (Range)", "setting": "[1]; 108 obese adults (Weight >130% IW), weight used: Weight, 95% CI 0.52–0.59", "value": "0.56 (0.52–0.59 ^‡) L/kg"}, {"measurement": "θ1, Median Bootstrap Estimate (95% CI)", "setting": "[2]; [10]", "value": "0.572 (0.514–0.632)"}, {"measurement": "θ2, Median Bootstrap Estimate (95% CI)", "setting": "[2]; [10]", "value": "0.285 (0.268–0.304)"}, {"measurement": "θ3, Median Bootstrap Estimate (95% CI)", "setting": "[2]; [10]", "value": "0.291 (0.165–0.395)"}, {"measurement": "θ4, Median Bootstrap Estimate (95% CI)", "setting": "[2]; [10]", "value": "0.742 (0.194–1.263)"}, {"measurement": "θ1, population estimate: Vd (L) = θ1 × Weight (kg)", "setting": "[2]; final population PK model, 174 participants, 389 concentrations", "value": 0.574}, {"measurement": "decrease of weight-adjusted CL", "setting": "[2]; [11]", "value": 10.8, "unit": "%"}, {"measurement": "decrease of weight-adjusted Vd", "setting": "[2]; [11]", "value": 2.2, "unit": "%"}, {"measurement": "mean CL, based on weight, for cases lower than controls by", "setting": "[2]; [12]", "value": 0.233, "unit": "mL/min/kg"}, {"measurement": "mean Vd, based on weight, for cases lower than controls by", "setting": "[2]; [12]", "value": 0.012, "unit": "L/kg"}, {"measurement": "Clearance, Mean (SD) or Median (Range)", "setting": "[3]; 13 underweight children", "value": "0.18 (0.09) L/kg/h"}, {"measurement": "Vd, Mean (SD) or Median (Range)", "setting": "[3]; 13 underweight children", "value": "0.97 (0.54) L/kg"}, {"measurement": "Clearance, Mean (SD) or Median (Range)", "setting": "[3]; [13]", "value": "0.16 (0.05) L/kg/h"}, {"measurement": "Vd, Mean (SD) or Median (Range)", "setting": "[3]; [13]", "value": "0.81 (0.37) L/kg"}, {"measurement": "Clearance, Mean (SD) or Median (Range)", "setting": "[3]; 31 normal-weight children", "value": "0.2 (0.08) L/kg/h"}, {"measurement": "Vd, Mean (SD) or Median (Range)", "setting": "[3]; 31 normal-weight children", "value": "1 (0.35) L/kg"}]}
